Assay results as given in ChEMBL document CHEMBL2396535, “Synthesis and biological evaluation of 18F-labled 2-phenylindole derivatives as PET imaging probes for β-amyloid plaques” (Bioorg Med Chem, 2013).
Each block holds one molecule with its values, some of them ahead of it. Active and inactive are the calls of the source. The rule behind the calls is not given here.

Columns and labels:
[1] = target: Amyloid-beta precursor protein (Homo sapiens, UniProt P05067); assay: Displacement of [125I]IMPY from amyloid beta (1 to 42) (unknown origin) after 3 hrs by gamma counting analysis
Chain of Amyloid-beta precursor protein (P05067 whole entry): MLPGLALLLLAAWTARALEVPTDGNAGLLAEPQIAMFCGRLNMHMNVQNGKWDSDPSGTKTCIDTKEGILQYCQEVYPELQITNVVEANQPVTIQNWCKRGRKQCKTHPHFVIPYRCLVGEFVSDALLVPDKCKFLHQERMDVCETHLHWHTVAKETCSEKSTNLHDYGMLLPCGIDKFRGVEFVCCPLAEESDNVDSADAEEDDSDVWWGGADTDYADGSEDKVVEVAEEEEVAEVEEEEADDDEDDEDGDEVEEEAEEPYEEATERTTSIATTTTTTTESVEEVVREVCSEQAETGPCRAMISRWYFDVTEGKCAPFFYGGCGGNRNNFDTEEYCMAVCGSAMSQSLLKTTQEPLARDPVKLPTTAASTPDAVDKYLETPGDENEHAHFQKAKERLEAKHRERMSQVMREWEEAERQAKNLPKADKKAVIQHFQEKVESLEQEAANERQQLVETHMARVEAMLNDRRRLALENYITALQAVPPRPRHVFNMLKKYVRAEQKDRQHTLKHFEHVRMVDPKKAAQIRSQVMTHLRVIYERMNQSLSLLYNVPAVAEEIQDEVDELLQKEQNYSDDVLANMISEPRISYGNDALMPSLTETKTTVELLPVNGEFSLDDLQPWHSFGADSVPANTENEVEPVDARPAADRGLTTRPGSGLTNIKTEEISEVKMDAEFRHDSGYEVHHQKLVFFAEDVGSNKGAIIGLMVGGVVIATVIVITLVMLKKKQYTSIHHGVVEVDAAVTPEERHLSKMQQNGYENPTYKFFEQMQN
Procedure, shortened: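 Test compound ranged over 10^-4 to 10^-8.5 in ethanol, in 0.05% BSA, 1 mL total. Incubation was 3 h at room temperature, then GF/B filtration and gamma counting. IC50 came from three independent experiments, and Ki was derived by Cheng–Prusoff.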

[2] = Ratio of drug level in brain to blood in ICR mouse after 2 mins; assay type: ADME, tissue-based; details: brain and blood, read-out: BBR
Procedure, shortened: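 Male ICR mice (5 weeks) received the ¹⁸F tracer (740–1110 kBq/mL) in saline with 10% EtOH by tail-vein injection. Five mice per time point were sacrificed at 2, 10, 30 and 60 min. Organs were removed, weighed and gamma-counted, and expressed as %ID/g. The ratio is brain %ID/g over blood %ID/g at 2 min.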

Brain = assay: Ratio of drug level in brain after 2 mins to drug level in brain after 60 mins in ICR mouse; assay type: ADME, tissue-based; details: in vivo
Procedure, shortened: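 Male normal ICR mice (5 weeks old), n = 5 per time point, received a tail-vein injection of [18F] tracer (740–1110 kBq/mL) in saline containing 10% EtOH. Mice were sacrificed at 2, 10, 30 and 60 min. Organs were removed, weighed and gamma-counted, and data were expressed as %ID/g.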

Mus musculus [3] = species on record: Mus musculus; assay: Binding affinity to amyloid beta in wild-type C57BL/6 mouse brain at 185 to 370 kBq after 1 hr by autoradiographic analysis; assay type: tissue-based; details: tested as the 18F-labelled form
Procedure, shortened: (§1)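 Paraffin-embedded brain sections from male APPswe/PSEN1 transgenic C57BL6 mice (11 months old) and wild-type C57BL6 controls (11 months old) were incubated with [18F] tracer (185–370 kBq) for 1 h at room temperature, washed with 40% EtOH, dried and exposed to an imaging plate for 1 h. Plaques were confirmed on the same sections by thioflavin-S (0.125%) fluorescent staining.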

Mus musculus [4] = species on record: Mus musculus; assay: Binding affinity to amyloid beta in transgenic C57BL/6 mouse cerebellum harboring APPswe and PSEN1 double mutation at 185 to 370 kBq after 1 hr by autoradiographic analysis; assay type: tissue-based; details: tested as the 18F-labelled form; procedure, shortened: as §1
Mus musculus [5] = species on record: Mus musculus; assay: Binding affinity to amyloid beta in transgenic C57BL/6 mouse hippocampus harboring APPswe and PSEN1 double mutation at 185 to 370 kBq after 1 hr by thioflavin-S staining-based assay; assay type: tissue-based; details: tested as the 18F-labelled form; procedure, shortened: as §1
Mus musculus [6] = species on record: Mus musculus; assay: Binding affinity to amyloid beta in transgenic C57BL/6 mouse cerebellum harboring APPswe and PSEN1 double mutation at 185 to 370 kBq after 1 hr by thioflavin-S staining-based assay; assay type: tissue-based; details: tested as the 18F-labelled form; procedure, shortened: as §1
Mus musculus [7] = species on record: Mus musculus; assay: Binding affinity to amyloid beta in transgenic C57BL/6 mouse cortex harboring APPswe and PSEN1 double mutation at 185 to 370 kBq after 1 hr by autoradiographic analysis; details: tested as the 18F-labelled form; procedure, shortened: as §1
Mus musculus [8] = species on record: Mus musculus; assay: Binding affinity to amyloid beta in transgenic C57BL/6 mouse cortex harboring APPswe and PSEN1 double mutation at 185 to 370 kBq after 1 hr by thioflavin-S staining-based assay; details: tested as the 18F-labelled form; procedure, shortened: as §1
Mus musculus [9] = species on record: Mus musculus; assay: Binding affinity to amyloid beta in transgenic C57BL/6 mouse hippocampus harboring APPswe and PSEN1 double mutation at 185 to 370 kBq after 1 hr by autoradiographic analysis; assay type: tissue-based; details: tested as the 18F-labelled form; procedure, shortened: as §1

Ki [1]: 1100 nM
Structure (SMILES): Cn1c(-c2ccc(NCCCF)cc2)cc2ccccc21

Kp at 2 min [2]: 0.52
Ratio (Brain): 1.17
Structure (SMILES): OCCOc1ccc(-c2cc3cc([125I])ccc3[nH]2)cc1

Ki [1]: 79.7 nM
Structure (SMILES): CN(CCCF)c1ccc(-c2cc3ccccc3n2C)cc1

Ki [1]: 117 nM
Structure (SMILES): CN(CCF)c1ccc(-c2cc3ccccc3n2C)cc1

Activity (Mus musculus [3]): inactive
Ki [1]: 28.4 nM
Activity (Mus musculus [4]): Active
Activity (Mus musculus [5]): Active
Activity (Mus musculus [6]): Active
Activity (Mus musculus [7]): Active
Activity (Mus musculus [8]): Active
Activity (Mus musculus [9]): Active
Structure (SMILES): CN(CCF)c1ccc(-c2cc3ccccc3[nH]2)cc1
